Consider 15 compounds from ChEMBL document CHEMBL1144110, “Triterpene saponins and lignans from the roots of Pulsatilla chinensis and their cytotoxic activity against HL-60 cells” (J Nat Prod, 1999).

The structures appear in SMILES notation. ≈ marks a conversion by molar mass, not a printed value.

This assay deals with HL-60. In words: Cytotoxicity against human HL-60 cells after 72 hrs by MTT assay. Format: functional, cell-based. Conditions: HL-60, 72 h. The gist of the method: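 HL-60 human promyelocytic leukemia cells grown in RPMI 1640 with 10% FBS, L-glutamine and penicillin/streptomycin. Seeded at 3 × 10^4 cells/mL and preincubated 24 h at 37 °C in 5% CO2. Samples added in EtOH–H2O (1:1) at final 0.0001–50 µg/mL, with vehicle controls, for 72 h. MTT then 4 h, formazan dissolved in DMSO, read at 550 nm. IC50 taken from dose-response curves of samples giving >50% inhibition at 10 µg/mL.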
`C[C@@H]1O[C@@H](O[C@H]2[C@H](O[C@H]3CC[C@]4(C)[C@H]5CC=C6[C@@H]7CC(C)(C)CC[C@]7(C(=O)O)CC[C@@]6(C)[C@]5(C)CC[C@H]4C3(C)C)OC[C@H](O)[C@@H]2O)[C@H](O)[C@H](O[C@@H]2O[C@H](CO)[C@@H](O[C@@H]3O[C@H](CO)[C@@H](O)[C@H](O)[C@H]3O)[C@H](O)[C@H]2O)[C@H]1O` had a concentration for half-maximal inhibition (IC50) of 2.6 µg/mL (≈ 2.45 µM).

On to `CC1(C)CC[C@]2(C(=O)O)CC[C@]3(C)C(=CC[C@@H]4[C@@]5(C)CC[C@H](O[C@@H]6OC[C@H](O[C@@H]7O[C@H](CO)[C@@H](O)[C@H](O)[C@H]7O)[C@H](O)[C@H]6O)[C@@](C)(CO)[C@@H]5CC[C@]43C)[C@@H]2C1`, for which the IC50 is more than 10 µg/mL.

In the case of `C[C@@H]1O[C@@H](O[C@H]2[C@H](O[C@H]3CC[C@]4(C)[C@H]5CC=C6[C@@H]7CC(C)(C)CC[C@]7(C(=O)O)CC[C@@]6(C)[C@]5(C)CC[C@H]4C3(C)C)OC[C@H](O)[C@@H]2O)[C@H](O)[C@H](O[C@@H]2O[C@H](CO)[C@@H](O)[C@H](O)[C@H]2O)[C@H]1O`, the concentration for half-maximal inhibition (IC50) turned out to be 3.6 µg/mL (≈ 4.01 µM).

Take `C[C@@H]1O[C@@H](O[C@H]2[C@H](O[C@H]3CC[C@@]4(C)[C@@H](CC[C@]5(C)[C@@H]4CC=C4[C@@H]6CC(C)(C)CC[C@]6(C(=O)O)CC[C@]45C)[C@]3(C)CO)OC[C@H](O)[C@@H]2O)[C@H](O)[C@H](O[C@@H]2O[C@H](CO)[C@@H](O)[C@H](O)[C@H]2O)[C@H]1O`: the IC50 was 7.8 µg/mL (≈ 8.54 µM).

Consider `C[C@@H]1O[C@@H](O[C@H]2[C@H](O[C@H]3CC[C@]4(C)[C@H]5CC=C6[C@@H]7CC(C)(C)CC[C@]7(C(=O)O)CC[C@@]6(C)[C@]5(C)CC[C@H]4C3(C)C)OC[C@H](O)[C@@H]2O)[C@H](O)[C@H](O)[C@H]1O`, for which the 50% inhibitory concentration (IC50) was found to be 4.4 µg/mL (≈ 5.99 µM).

In turn, `COC(=O)[C@]12CCC(C)(C)C[C@H]1C1=CC[C@@H]3[C@@]4(C)CC[C@H](O[C@@H]5OC[C@H](O)[C@H](O)[C@H]5O[C@@H]5O[C@@H](C)[C@H](O)[C@@H](O[C@@H]6O[C@H](CO)[C@@H](O[C@@H]7O[C@H](CO)[C@@H](O)[C@H](O)[C@H]7O)[C@H](O)[C@H]6O)[C@H]5O)C(C)(C)[C@@H]4CC[C@@]3(C)[C@]1(C)CC2` came in with a concentration for half-maximal inhibition (IC50) of 7.8 µg/mL (≈ 7.27 µM).

On to `COC(=O)[C@]12CCC(C)(C)C[C@H]1C1=CC[C@@H]3[C@@]4(C)CC[C@H](O[C@@H]5OC[C@H](O)[C@H](O)[C@H]5O[C@@H]5O[C@@H](C)[C@H](O)[C@@H](O[C@@H]6O[C@H](CO)[C@@H](O)[C@H](O)[C@H]6O)[C@H]5O)[C@@](C)(CO)[C@@H]4CC[C@@]3(C)[C@]1(C)CC2`, for which the midpoint of inhibition, the IC50, lay at 8 µg/mL (≈ 8.63 µM). This IC50 and that of the compound before are within 1.5-fold of each other.

`C[C@@H]1O[C@@H](O[C@H]2[C@H](O[C@H]3CC[C@]4(C)[C@H]5CC=C6[C@@H]7CC(C)(C)CC[C@]7(C(=O)O)CC[C@@]6(C)[C@]5(C)CC[C@H]4C3(C)C)OC[C@H](O[C@@H]3O[C@H](CO)[C@@H](O)[C@H](O)[C@H]3O)[C@@H]2O)[C@H](O)[C@H](O[C@@H]2O[C@H](CO)[C@@H](O[C@@H]3O[C@H](CO)[C@@H](O)[C@H](O)[C@H]3O)[C@H](O)[C@H]2O)[C@H]1O`: the IC50 stood at 2.7 µg/mL (≈ 2.21 µM).

Compound `COc1cc([C@@H]2OC[C@@H]3[C@H]2CO[C@H]3c2ccc(O)c(OC)c2)ccc1O` [(+)-PINORESINOL] yielded a concentration for half-maximal inhibition (IC50) of more than 10 µg/mL.

Turning to `C[C@@H]1O[C@@H](O[C@H]2[C@H](O[C@H]3CC[C@@]4(C)[C@@H](CC[C@]5(C)[C@@H]4CC=C4[C@@H]6CC(C)(C)CC[C@]6(C(=O)O)CC[C@]45C)[C@]3(C)CO)OC[C@H](O)[C@@H]2O)[C@H](O)[C@H](O)[C@H]1O` [ALPHA-HEDERIN], the IC50 stood at 7.1 µg/mL (≈ 9.45 µM).

On to `COc1cc([C@@H]2c3cc4c(c(O)c3C[C@H]3COC(=O)[C@@H]32)OCO4)cc(OC)c1OC` [BETA-PELTATIN A], for which the 50% inhibitory concentration (IC50) was 0.0052 µg/mL (≈ 0.0125 µM). Compared with the last compound, the IC50 is about 1400-fold lower.

`COc1cc([C@@H]2c3cc4c(cc3[C@@H](O[C@@H]3O[C@@H]5CO[C@@H](C)O[C@H]5[C@H](O)[C@H]3O)[C@H]3COC(=O)[C@H]23)OCO4)cc(OC)c1O` [ETOPOSIDE] returned an IC50 of 0.3 µg/mL (≈ 0.51 µM).

Consider `C[C@@H]1O[C@@H](O[C@H]2[C@H](O[C@H]3CC[C@]4(C)[C@H]5CC=C6[C@@H]7CC(C)(C)CC[C@]7(C(=O)O)CC[C@@]6(C)[C@]5(C)CC[C@H]4C3(C)C)OC[C@H](O[C@@H]3O[C@H](CO)[C@@H](O)[C@H](O)[C@H]3O)[C@@H]2O)[C@H](O)[C@H](O)[C@H]1O` [HEDERACOLCHISIDE A1], for which the half-maximal inhibitory concentration (IC50) stood at 2.3 µg/mL (≈ 2.56 µM).

In turn, `C[C@@H]1O[C@@H](O[C@H]2[C@H](O[C@H]3CC[C@@]4(C)[C@@H](CC[C@]5(C)[C@@H]4CC=C4[C@@H]6CC(C)(C)CC[C@]6(C(=O)O)CC[C@]45C)[C@]3(C)CO)OC[C@H](O[C@@H]3O[C@H](CO)[C@@H](O)[C@H](O)[C@H]3O)[C@@H]2O)[C@H](O)[C@H](O)[C@H]1O` [HEDERACOLCHISIDE A] registered an IC50 of 3.8 µg/mL (≈ 4.16 µM).

`CC1(C)CC[C@]2(C(=O)O)CC[C@]3(C)C(=CC[C@@H]4[C@@]5(C)CC[C@H](O)C(C)(C)[C@@H]5CC[C@]43C)[C@@H]2C1` [OLEANOLIC_ACID] had an IC50 of more than 50 µg/mL.
